1 compound from ChEMBL document CHEMBL5661979, “Pharmacological inhibition of BMK1 suppresses tumor growth through promyelocytic leukemia protein” (Cancer Cell, 2010) can be followed below.

Structures are written as SMILES.

Data set [1] has as its target Ribosomal protein S6 kinase beta-1 (Homo sapiens, UniProt P23443). The data set is described as follows: Inhibition of P70S6K in human HeLa cells lysate pre incubated for 15 mins followed by ATP acyl phosphate probe addition and measured after 10 mins by LC-MS/MS analysis. It counts as subcellular.
The target of data set [2] is Mitogen-activated protein kinase 1 (Homo sapiens, UniProt P28482). As to the kind of experiment: Inhibition of ERK2 in human HeLa cells lysate pre incubated for 15 mins followed by ATP acyl phosphate probe addition and measured after 10 mins by LC-MS/MS analysis. It counts as subcellular.
Chain of Mitogen-activated protein kinase 1 (P28482 whole entry): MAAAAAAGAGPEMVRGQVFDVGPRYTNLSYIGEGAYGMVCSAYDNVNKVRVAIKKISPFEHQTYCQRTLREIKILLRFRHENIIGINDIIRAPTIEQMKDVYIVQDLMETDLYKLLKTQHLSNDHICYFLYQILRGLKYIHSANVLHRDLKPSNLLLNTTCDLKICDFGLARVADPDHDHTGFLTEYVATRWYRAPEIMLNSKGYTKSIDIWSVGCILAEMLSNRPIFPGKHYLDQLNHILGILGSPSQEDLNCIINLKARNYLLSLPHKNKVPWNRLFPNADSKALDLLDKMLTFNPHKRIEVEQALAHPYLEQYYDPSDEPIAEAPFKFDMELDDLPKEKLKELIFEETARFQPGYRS
Data set [3] deals with Cyclin-dependent kinase 9 (Homo sapiens, UniProt P50750). The data set is described as follows: Inhibition of CDK9 in human HeLa cells lysate at 50 uM pre incubated for 15 mins followed by ATP acyl phosphate probe addition and measured after 10 mins by LC-MS/MS analysis relative to control. The note with it: time 25.0 min. It counts as subcellular. The method in brief:
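KiNativ profiling in HeLa lysate (5 mg/mL total protein). Lysate incubated 15 min with inhibitor at 50, 10, 2, 0.8 or 0 μM. ATP or ADP acylphosphate probe then added (5 μM final) and reacted 10 min. Reaction stopped with urea and analysed by targeted MS, using up to four fragment ions per kinase peptide-probe conjugate. % inhibition taken against untreated lysate. Run in duplicate.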

Data set [4] deals with Tyrosine-protein kinase Fyn (Homo sapiens, UniProt P06241). The data set is described as follows: Inhibition of FYN in human HeLa cells lysate pre incubated for 15 mins followed by ADP acyl phosphate probe addition and measured after 10 mins by LC-MS/MS analysis. It counts as subcellular.
Chain of Tyrosine-protein kinase Fyn (P06241 whole entry): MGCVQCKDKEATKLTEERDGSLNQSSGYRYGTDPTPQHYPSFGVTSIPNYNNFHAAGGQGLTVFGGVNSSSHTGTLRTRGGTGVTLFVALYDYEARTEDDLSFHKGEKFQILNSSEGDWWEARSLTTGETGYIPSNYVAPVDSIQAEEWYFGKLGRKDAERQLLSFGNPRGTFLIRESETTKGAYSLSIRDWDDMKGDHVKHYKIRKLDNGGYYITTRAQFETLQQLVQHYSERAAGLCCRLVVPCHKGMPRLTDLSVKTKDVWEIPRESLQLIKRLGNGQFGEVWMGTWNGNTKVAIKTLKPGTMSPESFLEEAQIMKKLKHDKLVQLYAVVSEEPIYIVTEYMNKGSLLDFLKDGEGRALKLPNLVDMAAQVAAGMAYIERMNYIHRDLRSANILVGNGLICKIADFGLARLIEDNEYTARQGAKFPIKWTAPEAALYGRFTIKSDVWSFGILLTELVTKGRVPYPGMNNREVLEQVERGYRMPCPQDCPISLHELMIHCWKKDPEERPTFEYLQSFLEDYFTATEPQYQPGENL
The target of data set [5] is Mitogen-activated protein kinase kinase kinase 4 (Homo sapiens, UniProt Q9Y6R4). As to the kind of experiment: Inhibition of MAP3K4 in human HeLa cells lysate pre incubated for 15 mins followed by ATP acyl phosphate probe addition and measured after 10 mins by LC-MS/MS analysis. It counts as subcellular.
Chain of Mitogen-activated protein kinase kinase kinase 4 (Q9Y6R4 whole entry): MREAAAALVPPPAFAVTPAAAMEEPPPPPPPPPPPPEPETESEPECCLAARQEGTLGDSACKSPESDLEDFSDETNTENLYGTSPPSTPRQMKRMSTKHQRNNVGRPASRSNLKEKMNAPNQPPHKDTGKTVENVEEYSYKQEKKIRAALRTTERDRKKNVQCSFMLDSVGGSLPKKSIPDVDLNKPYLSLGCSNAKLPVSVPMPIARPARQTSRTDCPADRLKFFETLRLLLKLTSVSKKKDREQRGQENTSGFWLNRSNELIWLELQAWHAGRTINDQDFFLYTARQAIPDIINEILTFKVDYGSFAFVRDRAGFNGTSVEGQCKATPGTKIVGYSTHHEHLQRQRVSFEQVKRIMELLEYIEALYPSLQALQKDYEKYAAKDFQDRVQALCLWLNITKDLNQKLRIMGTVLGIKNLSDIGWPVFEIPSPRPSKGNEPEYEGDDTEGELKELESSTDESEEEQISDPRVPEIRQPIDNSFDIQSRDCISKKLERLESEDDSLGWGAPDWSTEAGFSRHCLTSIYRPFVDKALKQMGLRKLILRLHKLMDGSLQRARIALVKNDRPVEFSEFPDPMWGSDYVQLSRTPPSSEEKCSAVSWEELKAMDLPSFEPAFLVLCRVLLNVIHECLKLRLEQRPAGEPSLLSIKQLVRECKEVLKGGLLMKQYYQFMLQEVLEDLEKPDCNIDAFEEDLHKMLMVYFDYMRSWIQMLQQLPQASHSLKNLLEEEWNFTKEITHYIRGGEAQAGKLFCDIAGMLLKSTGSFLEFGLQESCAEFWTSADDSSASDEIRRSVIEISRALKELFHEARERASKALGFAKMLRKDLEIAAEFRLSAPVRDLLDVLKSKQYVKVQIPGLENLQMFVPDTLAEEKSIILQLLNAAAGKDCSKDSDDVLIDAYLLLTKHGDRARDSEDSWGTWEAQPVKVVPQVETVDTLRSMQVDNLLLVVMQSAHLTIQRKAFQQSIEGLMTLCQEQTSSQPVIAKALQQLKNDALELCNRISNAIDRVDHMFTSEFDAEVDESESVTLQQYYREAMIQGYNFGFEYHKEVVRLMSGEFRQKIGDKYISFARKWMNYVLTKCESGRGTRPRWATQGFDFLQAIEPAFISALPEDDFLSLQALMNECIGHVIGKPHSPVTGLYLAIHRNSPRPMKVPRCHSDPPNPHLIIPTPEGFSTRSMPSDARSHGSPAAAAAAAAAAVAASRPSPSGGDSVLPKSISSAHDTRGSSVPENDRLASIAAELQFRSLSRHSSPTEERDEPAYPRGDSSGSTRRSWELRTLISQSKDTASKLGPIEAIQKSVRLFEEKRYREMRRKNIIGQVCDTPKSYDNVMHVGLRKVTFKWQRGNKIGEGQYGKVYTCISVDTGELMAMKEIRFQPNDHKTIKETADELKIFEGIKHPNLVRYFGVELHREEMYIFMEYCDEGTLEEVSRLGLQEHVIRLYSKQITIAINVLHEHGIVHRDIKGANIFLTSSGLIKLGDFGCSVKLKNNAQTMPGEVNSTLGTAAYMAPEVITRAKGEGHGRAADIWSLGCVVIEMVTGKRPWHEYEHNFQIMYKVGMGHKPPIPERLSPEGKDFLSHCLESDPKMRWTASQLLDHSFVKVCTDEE
The target of data set [6] is Macrophage-stimulating protein receptor (Homo sapiens, UniProt Q04912). The data set is described as follows: Inhibition of RON in human HeLa cells lysate at 2 uM pre incubated for 15 mins followed by ADP acyl phosphate probe addition and measured after 10 mins by LC-MS/MS analysis relative to control. It counts as subcellular. The note with it: time 25.0 min.
Data set [7] deals with Serine/threonine-protein kinase MRCK beta (Homo sapiens, UniProt Q9Y5S2). As to the kind of experiment: Inhibition of MRCKB in human HeLa cells lysate pre incubated for 15 mins followed by ATP acyl phosphate probe addition and measured after 10 mins by LC-MS/MS analysis. It counts as subcellular.
Chain of Serine/threonine-protein kinase MRCK beta (Q9Y5S2 whole entry): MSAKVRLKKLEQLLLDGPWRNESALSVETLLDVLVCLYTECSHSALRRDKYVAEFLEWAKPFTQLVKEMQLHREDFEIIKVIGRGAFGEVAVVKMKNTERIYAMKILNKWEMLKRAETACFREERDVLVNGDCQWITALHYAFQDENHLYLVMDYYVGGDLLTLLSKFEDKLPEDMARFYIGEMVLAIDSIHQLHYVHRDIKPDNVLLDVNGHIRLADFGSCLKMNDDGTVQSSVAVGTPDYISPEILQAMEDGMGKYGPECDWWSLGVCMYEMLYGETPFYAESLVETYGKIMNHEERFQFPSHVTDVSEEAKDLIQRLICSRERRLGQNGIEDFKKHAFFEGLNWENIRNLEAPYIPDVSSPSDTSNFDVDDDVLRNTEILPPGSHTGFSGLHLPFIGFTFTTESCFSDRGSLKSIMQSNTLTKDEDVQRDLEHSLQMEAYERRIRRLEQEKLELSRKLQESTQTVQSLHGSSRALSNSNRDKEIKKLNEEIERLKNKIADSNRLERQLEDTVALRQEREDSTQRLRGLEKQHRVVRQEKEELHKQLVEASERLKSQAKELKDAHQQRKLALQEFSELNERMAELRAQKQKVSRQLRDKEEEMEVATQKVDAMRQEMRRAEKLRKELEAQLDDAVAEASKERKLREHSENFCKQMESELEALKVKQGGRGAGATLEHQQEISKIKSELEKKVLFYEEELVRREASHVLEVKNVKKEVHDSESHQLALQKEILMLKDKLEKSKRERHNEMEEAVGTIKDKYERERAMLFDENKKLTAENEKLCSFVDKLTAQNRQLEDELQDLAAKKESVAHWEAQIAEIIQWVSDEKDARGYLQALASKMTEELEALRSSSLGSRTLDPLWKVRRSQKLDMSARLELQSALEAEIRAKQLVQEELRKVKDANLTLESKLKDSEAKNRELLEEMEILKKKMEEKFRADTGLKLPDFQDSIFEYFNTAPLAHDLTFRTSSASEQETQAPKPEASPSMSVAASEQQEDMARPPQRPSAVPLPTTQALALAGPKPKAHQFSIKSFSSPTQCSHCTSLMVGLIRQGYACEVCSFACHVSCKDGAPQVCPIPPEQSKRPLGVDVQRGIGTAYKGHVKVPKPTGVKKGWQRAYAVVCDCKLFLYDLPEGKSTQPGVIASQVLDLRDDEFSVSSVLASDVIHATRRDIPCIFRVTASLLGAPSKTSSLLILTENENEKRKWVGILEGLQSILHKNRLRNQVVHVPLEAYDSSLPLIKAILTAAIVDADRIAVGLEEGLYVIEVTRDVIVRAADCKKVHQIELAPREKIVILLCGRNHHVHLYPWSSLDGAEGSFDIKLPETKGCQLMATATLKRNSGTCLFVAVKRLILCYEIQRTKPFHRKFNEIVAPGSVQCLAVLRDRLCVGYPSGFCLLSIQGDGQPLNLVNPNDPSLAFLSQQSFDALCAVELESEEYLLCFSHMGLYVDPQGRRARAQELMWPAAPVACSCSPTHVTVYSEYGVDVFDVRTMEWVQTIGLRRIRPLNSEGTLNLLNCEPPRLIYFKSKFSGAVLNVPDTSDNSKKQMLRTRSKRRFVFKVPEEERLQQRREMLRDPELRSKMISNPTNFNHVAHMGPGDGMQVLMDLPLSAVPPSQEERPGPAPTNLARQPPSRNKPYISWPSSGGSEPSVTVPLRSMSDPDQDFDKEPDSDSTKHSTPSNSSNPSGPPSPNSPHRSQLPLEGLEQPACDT
A short description of data set [8]: Inhibition of HGK/MINK/TNIK in human HeLa cells lysate at 2 uM pre incubated for 15 mins followed by ATP acyl phosphate probe addition and measured after 10 mins by LC-MS/MS analysis relative to control. To be noted: 25 min, condition cancer.
In data set [9] the target is Ribosomal protein S6 kinase alpha-3 (Homo sapiens, UniProt P51812). As to the kind of experiment: Inhibition of RSK2 domain 2 in human HeLa cells lysate at 50 uM pre incubated for 15 mins followed by ADP acyl phosphate probe addition and measured after 10 mins by LC-MS/MS analysis relative to control. It counts as subcellular. To be noted: time 25.0 min.
For data set [10], the target named is Serine-protein kinase ATM (Homo sapiens, UniProt Q13315). The data set is described as follows: Inhibition of ATM in human HeLa cells lysate pre incubated for 15 mins followed by ADP acyl phosphate probe addition and measured after 10 mins by LC-MS/MS analysis. It counts as subcellular. The method in brief: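 KiNativ-type profiling in HeLa lysate (5 mg/mL total protein). Lysate preincubated 15 min with inhibitor at 50, 10, 2, 0.8 or 0 μM, then ATP or ADP acylphosphate probe added (5 μM final) for 10 min. Reaction stopped with urea and analysed by targeted MS, using up to four fragment ions per kinase peptide-probe conjugate. % inhibition calculated against untreated lysate. Duplicate reactions.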

Data set [11] concerns the target T1, Serine/threonine-protein kinase ULK3 (Homo sapiens) (UniProt Q6PHR2).
T1 sequence (whole entry): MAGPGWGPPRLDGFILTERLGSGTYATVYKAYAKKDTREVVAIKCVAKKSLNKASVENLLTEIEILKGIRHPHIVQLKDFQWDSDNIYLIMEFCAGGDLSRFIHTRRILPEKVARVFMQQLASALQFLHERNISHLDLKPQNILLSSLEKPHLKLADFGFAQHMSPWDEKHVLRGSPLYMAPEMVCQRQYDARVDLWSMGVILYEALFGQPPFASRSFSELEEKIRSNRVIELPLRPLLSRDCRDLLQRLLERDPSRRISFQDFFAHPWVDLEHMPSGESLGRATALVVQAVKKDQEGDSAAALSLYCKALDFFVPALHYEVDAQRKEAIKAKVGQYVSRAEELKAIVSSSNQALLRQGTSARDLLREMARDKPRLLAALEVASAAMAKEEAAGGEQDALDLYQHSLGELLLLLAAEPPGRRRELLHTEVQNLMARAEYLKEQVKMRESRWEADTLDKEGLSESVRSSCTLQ
As to the kind of experiment: Inhibition of ULK3 in human HeLa cells lysate at 50 uM pre incubated for 15 mins followed by ADP acyl phosphate probe addition and measured after 10 mins by LC-MS/MS analysis relative to control. It counts as subcellular. To be noted: time 25.0 min.

Data set [12] in a line: Inhibition of MST4/YSK1 in human HeLa cells lysate at 50 uM pre incubated for 15 mins followed by ATP acyl phosphate probe addition and measured after 10 mins by LC-MS/MS analysis relative to control. To be noted: 25 min, condition cancer.
A short description of data set [13]: AUCinfinity in Sprague-Dawley rat at 1 mg/kg, iv measured up to 8 hrs by LC-MS/MS analysis. It counts as ADME, organism-based. The note with it: in vivo. In short, it runs like this: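 Sprague-Dawley rats given one intravenous dose or one oral dose of 2 mg/kg. Plasma drug concentrations were followed over time, with samples taken out to 8 hr after dosing. PK parameters (clearance, volume of distribution, half-life, oral bioavailability, Cmax) were calculated from these concentration–time data.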

In data set [14] the target is T2, Serine/threonine-protein kinase 3 (Homo sapiens) (UniProt Q13188).
T2 sequence (whole entry): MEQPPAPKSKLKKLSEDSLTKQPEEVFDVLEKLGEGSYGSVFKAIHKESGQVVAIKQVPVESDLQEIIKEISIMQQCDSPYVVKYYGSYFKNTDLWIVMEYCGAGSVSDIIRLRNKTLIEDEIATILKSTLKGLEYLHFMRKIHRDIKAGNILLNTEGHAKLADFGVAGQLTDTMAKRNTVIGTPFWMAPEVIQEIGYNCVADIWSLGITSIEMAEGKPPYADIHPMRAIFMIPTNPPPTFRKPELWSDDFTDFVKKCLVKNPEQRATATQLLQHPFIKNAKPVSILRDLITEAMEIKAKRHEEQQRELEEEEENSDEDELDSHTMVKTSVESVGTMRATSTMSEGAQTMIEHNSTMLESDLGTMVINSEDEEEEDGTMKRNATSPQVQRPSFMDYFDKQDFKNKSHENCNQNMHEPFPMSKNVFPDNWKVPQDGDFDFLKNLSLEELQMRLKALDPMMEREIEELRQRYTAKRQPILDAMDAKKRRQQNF
The data set is described as follows: Inhibition of MST2 in human HeLa cells lysate at 10 uM pre incubated for 15 mins followed by ADP acyl phosphate probe addition and measured after 10 mins by LC-MS/MS analysis relative to control. It counts as subcellular. To be noted: time 25.0 min.

Data set [15] deals with MAP/microtubule affinity-regulating kinase 3 (Homo sapiens, UniProt P27448). The data set is described as follows: Inhibition of MARK3 in human HeLa cells lysate at 10 uM pre incubated for 15 mins followed by ATP acyl phosphate probe addition and measured after 10 mins by LC-MS/MS analysis relative to control. The note with it: time 25.0 min. It counts as subcellular.

Usually IC50 stands for the concentration needed to halve the response being measured. Usually inhibition stands for the drop in the measured response relative to a control, in per cent. Usually AUC(0-inf) stands for total exposure, with the tail of the curve extrapolated. A higher AUC(0-inf) goes with more exposure.

Chain of Ribosomal protein S6 kinase beta-1 (P23443 whole entry): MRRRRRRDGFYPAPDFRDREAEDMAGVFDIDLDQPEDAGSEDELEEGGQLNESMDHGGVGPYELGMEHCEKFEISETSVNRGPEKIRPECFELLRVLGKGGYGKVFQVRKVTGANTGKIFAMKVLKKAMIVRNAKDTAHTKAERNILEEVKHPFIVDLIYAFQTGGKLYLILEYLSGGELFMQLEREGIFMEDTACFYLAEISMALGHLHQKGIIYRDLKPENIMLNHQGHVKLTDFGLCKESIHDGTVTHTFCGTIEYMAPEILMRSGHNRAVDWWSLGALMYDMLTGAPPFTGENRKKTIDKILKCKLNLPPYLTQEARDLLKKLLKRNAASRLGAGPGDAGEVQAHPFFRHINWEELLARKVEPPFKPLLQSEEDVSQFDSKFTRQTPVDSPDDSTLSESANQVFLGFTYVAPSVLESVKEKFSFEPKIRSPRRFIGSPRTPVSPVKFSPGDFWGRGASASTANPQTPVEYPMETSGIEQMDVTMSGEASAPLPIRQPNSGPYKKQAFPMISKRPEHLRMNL

Regarding `CCOc1cc(N2CCC(O)CC2)ccc1Nc1ncc2c(n1)N(C)c1ccccc1C(=O)N2C`, the IC50 in data set [1], in [2], in data set [4], in data set [5], in data set [7] and in data set [10] was > 50 µM throughout. In addition, the inhibition was -0.3% in data set [3]; 23.7% in data set [6]; 49% in [9]; 19.4% in [11]; 23.5% in data set [14]; -9.2% in data set [15]. In addition, the inhibition at 2 µM in data set [8] was -5.2%. Besides, the inhibition at 50 µM in data set [12] was -6.1%. In addition, the AUC(0-inf) in [13] worked out at 1.39 µM·h.
